This note sets out measurements from BindingDB's records for doi:10.1021/jm00053a001 (Merck Sharp and Dohme Research Laboratories, 1993).

The structures appear in SMILES notation. Where a SMILES comes first, the peptide text is derived from it.

Test [1] deals with T1, Substance-K receptor (Rattus norvegicus, UniProt P16610).
T1 sequence (P16610 whole entry): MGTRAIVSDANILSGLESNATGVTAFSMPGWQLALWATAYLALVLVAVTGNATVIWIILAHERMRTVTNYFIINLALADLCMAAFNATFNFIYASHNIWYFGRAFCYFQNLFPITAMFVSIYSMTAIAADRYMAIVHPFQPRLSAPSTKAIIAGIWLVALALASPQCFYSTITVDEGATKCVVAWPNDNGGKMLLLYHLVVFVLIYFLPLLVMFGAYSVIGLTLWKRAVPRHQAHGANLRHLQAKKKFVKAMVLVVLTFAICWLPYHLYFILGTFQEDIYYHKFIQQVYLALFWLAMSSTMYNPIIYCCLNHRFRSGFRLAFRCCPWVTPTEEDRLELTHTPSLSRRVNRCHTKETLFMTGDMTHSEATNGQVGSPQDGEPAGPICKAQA
The test is described as follows: Inhibition of eledoisin binding to NK-2 receptor in rat vas deferens. The method in brief:
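Vas deferens from Sprague-Dawley rats (200–300 g), electrically stimulated contractions with supramaximal rectangular bipolar pulses. Eledoisin log dose-response curves; antagonism taken from rightward shift. pA2 by Schild regression over three or more antagonist concentrations, or apparent pA2 from one antagonist concentration via the standard Schild equation assuming unit slope.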

Test [2] concerns the target Substance-P receptor (Cavia porcellus, UniProt P30547). Kind of test: Tested for antagonist activity toward NK-1 receptor in guinea pig ileum against the agonist eledoisin (mean +/-, n=4). The method in brief:
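Guinea pig (male Dunkin-Hartley, 300–400 g) small-intestine longitudinal muscle, isometric contraction in Krebs-Henseleit at 37 °C with atropine, mepyramine, methysergide (each 5 μM) and indomethacin (1 μM). Antagonism measured as rightward shift of log dose-response curves to eledoisin. pA2 from Schild regression (least squares, three or more antagonist concentrations, three or more observations each), or apparent pA2 at a single concentration assuming unit slope (mean of 3–4 observations).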

Test [3] concerns the target T2, Neuromedin-K receptor (Rattus norvegicus, UniProt P16177).
T2 sequence (P16177 whole entry): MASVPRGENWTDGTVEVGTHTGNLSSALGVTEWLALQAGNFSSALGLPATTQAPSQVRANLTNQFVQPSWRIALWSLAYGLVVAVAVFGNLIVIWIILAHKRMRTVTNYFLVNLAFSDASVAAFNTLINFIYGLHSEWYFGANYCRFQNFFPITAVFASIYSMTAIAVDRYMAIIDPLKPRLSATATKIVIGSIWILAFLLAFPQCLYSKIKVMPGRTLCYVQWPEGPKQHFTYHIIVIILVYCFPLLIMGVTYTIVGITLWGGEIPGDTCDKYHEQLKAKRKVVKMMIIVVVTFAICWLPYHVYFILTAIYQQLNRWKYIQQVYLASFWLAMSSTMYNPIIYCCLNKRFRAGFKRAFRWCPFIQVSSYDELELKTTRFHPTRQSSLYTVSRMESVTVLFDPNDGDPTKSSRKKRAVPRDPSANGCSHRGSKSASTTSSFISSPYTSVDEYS
The test is described as follows: Tested for antagonist activity toward NK-3 receptor in rat portal vein against the agonist eledoisin (mean +/-, n=4). The method in brief: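 Rat portal vein longitudinal strips; frequency and amplitude of myogenic contractions recorded. Antagonist activity derived from rightward shift of eledoisin log dose-response curves. pA2 by Schild regression, least squares, three or more antagonist concentrations, or apparent pA2 at a single antagonist concentration assuming unit slope (mean of three or four observations).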

Chain of Substance-P receptor (P30547 whole entry): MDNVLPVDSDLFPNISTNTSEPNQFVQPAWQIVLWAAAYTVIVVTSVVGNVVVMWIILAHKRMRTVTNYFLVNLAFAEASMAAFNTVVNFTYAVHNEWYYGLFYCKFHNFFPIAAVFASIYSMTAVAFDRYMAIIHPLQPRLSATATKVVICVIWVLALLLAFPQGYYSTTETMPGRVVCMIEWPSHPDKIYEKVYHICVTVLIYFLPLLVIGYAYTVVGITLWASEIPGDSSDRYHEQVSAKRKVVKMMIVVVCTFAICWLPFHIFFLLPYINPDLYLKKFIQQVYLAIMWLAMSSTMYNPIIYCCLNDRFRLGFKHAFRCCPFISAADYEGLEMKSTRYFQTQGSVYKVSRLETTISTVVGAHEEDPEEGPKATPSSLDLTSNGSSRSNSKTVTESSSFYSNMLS

`CSCC[C@@H]1NC(=O)[C@H](CC(C)C)NC(=O)[C@H](Cc2ccccc2)NC(=O)[C@H](Cc2c[nH]c3ccccc23)NC(=O)[C@H](CCC(N)=O)NC1=O` (cyclo(FLMQW)): in test [1], the affinity, expressed as Kd, was 0.631 µM. With `CSCC[C@H]1NC(=O)[C@H](CC(C)C)NC(=O)[C@@H]2CCCN2C(=O)[C@H](Cc2ccccc2)NC(=O)[C@@H](Cc2c[nH]c3ccccc23)NC(=O)[C@H](CCC(N)=O)NC1=O`, the affinity in test [1], expressed as Kd, was 15.8 µM.

`CSCC[C@H]1NC(=O)[C@H](CC(C)C)NC(=O)[C@H]2CCCN2C(=O)[C@H](Cc2ccccc2)NC(=O)[C@@H](Cc2c[nH]c3ccccc23)NC(=O)[C@H](CCC(N)=O)NC1=O`: in test [1], the Kd – broadly, the constant that tells how readily two partners part at equilibrium – turned out to be 20 µM. On the same count and under the same terms, then `CSCC[C@H]1NC(=O)[C@H](CC(C)C)N2C=CC(NC(=O)[C@H](Cc3ccccc3)NC(=O)[C@@H](Cc3ccccc3)NC(=O)C(CCC(N)=O)NC1=O)C2=O` (some centres not stated), with 15.8 µM. For `CSCC[C@@H]1NC(=O)[C@H](CC(C)C)NC(=O)CNC(=O)[C@H](Cc2ccccc2)NC(=O)[C@H](Cc2c[nH]c3ccccc23)NC(=O)[C@H](CCC(N)=O)NC1=O` (cyclo(FGLMQW)), the dissociation constant Kd in test [1] turned out to be 0.00794 µM; in test [2], 2 µM; in test [3] it was 7.94 µM.
